Each structure is given as a SMILES string. Values after ≈ are worked out from the molar mass of the structure shown. Active and inactive are the calls of the source. The rule behind the calls is not given here.

Experiment [1] has as its system Staphylococcus aureus. Briefly: Antimicrobial activity against Staphylococcus aureus clinical isolate up to 0.4 umol/ml after 24 hrs by broth dilution assay. In kind it is functional, organism-based. In outline: (§1)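 Clinical isolate tested by broth dilution in chemically defined medium. Serial dilutions span 0.4 to 0.005 μmol/ml. Incubation is 24 h at 35°. MIC is taken as the highest dilution of compound that prevents visible growth.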
For orientation: In broth dilution the organism is exposed to a series of concentrations in liquid medium.

Experiment [2] concerns Pseudomonas aeruginosa. Briefly: Antimicrobial activity against Pseudomonas aeruginosa clinical isolate up to 0.4 umol/ml after 24 hrs by broth dilution assay. In kind it is functional, organism-based. In a few lines: as §1
In experiment [3] the test system is Escherichia coli. Briefly: Antimicrobial activity against Escherichia coli clinical isolate up to at 0.4 umol/ml after 24 hrs by broth dilution assay. In kind it is functional, organism-based. In outline:
as §1

The test system of experiment [4] is Staphylococcus aureus. In words: Antimicrobial activity against Staphylococcus aureus clinical isolate after 24 hrs by broth dilution assay. In kind it is functional. In a few lines:
(§2)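 Clinical isolates were tested by broth dilution using serial dilutions in chemically defined medium over 0.4 to 0.005 µmol/ml. Plates were incubated for 24 h at 35°. MIC was taken as the highest dilution that prevented visible growth.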

For experiment [5], the system named is Pseudomonas aeruginosa. Briefly: Antimicrobial activity against Pseudomonas aeruginosa clinical isolate after 24 hrs by broth dilution assay. The format is functional. In outline: as §2
In experiment [6] the test system is Trichophyton mentagrophytes. Briefly: Antifungal activity against Trichophyton mentagrophytes clinical isolate at 0.4 umol/ml after 48 hrs by broth dilution assay. In kind it is functional, organism-based. In a few lines:
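The clinical dermatophyte isolate was tested by broth dilution using serial dilutions in chemically defined medium over 0.4 to 0.005 µmol/ml. Inhibition was read after 48 h at 30°. MIC was the highest dilution with no visible growth.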

The next experiment has as its system Candida albicans. In words: Antifungal activity against Candida albicans clinical isolate at 0.4 umol/ml after 24 hrs by broth dilution assay. In kind it is functional, organism-based. In a few lines: as §2
The subject of experiment [7] is Escherichia coli. In words: Antimicrobial activity against Escherichia coli clinical isolate after 24 hrs by broth dilution assay. The format is functional. In a few lines:
as §2

Consider `O=C1NCC([N+](=O)[O-])C(=O)N1` (stereo unspecified), for which the outcome in the experiment with Staphylococcus aureus [1], in the experiment with Pseudomonas aeruginosa [2] and in the experiment with Escherichia coli [3] was inactive.
As to `O=c1[nH]c(=O)n(-c2ccc([N+](=O)[O-])cc2)cc1[N+](=O)[O-]`, the outcome in the experiment with Staphylococcus aureus [1], with Pseudomonas aeruginosa [2] and in the experiment on Escherichia coli [3] was inactive.
As to `[N-]=[N+]=C1C(=O)NC(=O)NC1O` (stereo unspecified), the minimum inhibitory concentration (MIC) (usually the lowest concentration that inhibits growth of the organism) worked out at 20 µM (≈ 3.12 µg/mL) against Staphylococcus aureus [4], 20 µM (≈ 3.12 µg/mL) with Pseudomonas aeruginosa [5] and 10 µM (≈ 1.56 µg/mL) with Escherichia coli [7]. Moreover, the outcome (in experiment [6]; in the experiment with Candida albicans) was inactive.
Take `CC1NC(=O)NC(=O)C1[N+](=O)[O-]` (stereo unspecified): the outcome in the experiment with Staphylococcus aureus [1], in the experiment on Pseudomonas aeruginosa [2] and in the experiment on Escherichia coli [3] was inactive.
For the compound `CCOC(=O)[C@H]1O[C@@H](n2cc([N+](=O)[O-])c(=O)[nH]c2=O)[C@H](O)[C@@H]1O`, the result in the experiment on Staphylococcus aureus [1], in the experiment on Pseudomonas aeruginosa [2] and in the experiment with Escherichia coli [3] was inactive.
With `CCOC(=O)[C@H]1O[C@@H](N2CC([N+](=O)[O-])C(=O)NC2=O)[C@H](O)[C@@H]1O` (stereo partly specified), the result with Staphylococcus aureus [1], with Pseudomonas aeruginosa [2] and with Escherichia coli [3] was inactive.
For the compound `O=C1NC(=O)N(c2ccc([N+](=O)[O-])cc2)CC1[N+](=O)[O-]` (stereo unspecified), the outcome in the experiment on Staphylococcus aureus [1], in the experiment with Pseudomonas aeruginosa [2] and in the experiment on Escherichia coli [3] was inactive.
In the case of `[N-]=[N+]=C1C=NC(=O)NC1=O`, the MIC in the experiment with Staphylococcus aureus [4] came out at 10 µM (≈ 1.38 µg/mL); against Pseudomonas aeruginosa [5], 40 µM (≈ 5.52 µg/mL); in the experiment with Escherichia coli [7], 20 µM (≈ 2.76 µg/mL). Also, the outcome (in experiment [6]; with Candida albicans) was inactive.
On to `Cc1[nH]c(=O)[nH]c(=O)c1[N+](=O)[O-]`, for which the outcome in the experiment on Staphylococcus aureus [1], with Pseudomonas aeruginosa [2] and in the experiment on Escherichia coli [3] was inactive.

(Values after ChEMBL document CHEMBL3272276, “Synthesis and antimicrobial evaluation of substituted 5,6-dihydro-5-nitrouracils” (1976).)
